Source: PubChem
HUVEC inhibit: human endothelial cell proliferation inhibition; 86,000 tested, 1.1% active; AID 648; HUVEC proliferation, CellTiter-Glo luminescence, 72 h; hits give low values; viability, % at 10 µM (by protocol);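 active means viability at or below 30%; inactive means viability above 30%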;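 further: 100% = median luminescence of DMSO-only cell control wells on each plate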
PTEN del growth: PTEN-deleted cell growth suppression; HCT116 PTEN-null viability, CellTiter-Glo, 60 h; hits give low values; viability, % at 10 µM; 140,000 tested, 1.2% active; AID 827;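 active means viability at or below a set limit, 4 SD under the median of all tested compounds, cut at about 3.7% in these data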;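 further: PTEN knockout HCT116 line with beta catenin targeted HCT116 as companion control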
HCT116 bCat-KO: beta-catenin-lacking colon tumor cell growth suppression; viability, % at 10 µM; HCT116 beta-catenin knockout viability, CellTiter-Glo, 60 h; hits give low values; 140,000 tested, 1.5% active; AID 818;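 active means viability at or under a set limit, the compound median less 4 SD, cut at about 6% in these data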;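 further: 0% = Hyamine 1622 control at 20 µM and 100% = untreated cell control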
H69AR inhibit: blocks growth of human H69AR lung tumor cells. AID 598. 85,000 tested, 6% active. viability, % at 10 µM. H69AR lung tumor viability, ATP luminescence, 72 h; hits give low values;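 active means viability at or below 40%; inactive means viability above 40%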;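 further: multidrug resistant small cell line overexpressing MRP-1 efflux transporter; 100% = mean luminescence of untreated control wells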
Lung fibro prol: blocks proliferation of human lung fibroblasts; viability, % at 10 µM; LL 47 human lung fibroblast viability, ATP luminescence; hits give low values; 85,000 tested, 1.1% active;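 active means viability at or below 50% in the single dose screen; inactive means viability above 50%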;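 further: compound exposure lasted 72 h before the ATP readout; 100% = median luminescence of untreated cell-only wells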
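Material: Human LL 47 lung fibroblast cells | Input: 1,150 cells/well | Buffer or medium: IMEM plus 15% FBS | Compound dosing: 0.1% DMSO in all compound wells | Times: Overnight cell rest, 72 h compound treatment at 37 °C | Signal: CellTiter-Glo luminescence measuring cellular ATP | Measure: % viability versus median cells-only luminescence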
Numbers without * were called inactive; . = no result given. The sample as a whole holds a higher share of hits than the screen did.

SMILES	HUVEC inhibit	PTEN del growth	HCT116 bCat-KO	H69AR inhibit	Lung fibro prol
O=C(COc1ccc(S(=O)(=O)N2CCOCC2)cc1)Nc1ccc(Cl)c(C(F)(F)F)c1	52.2	28.0	37.8	25.0*	58.9
COc1cc(-c2nnc3sc(-c4cccs4)nn23)cc(OC)c1OC	80.4	3.0*	4.0*	20.8*	54.0
O=c1c2ccccc2nc2ccc(NCc3ccco3)nn12	84.8	68.3	65.4	39.2*	87.5
CCOc1cccc2cc(C(=O)Nc3nccs3)c(=O)oc12	.	91.6	95.2	.	.
Cc1ccc(C(=O)NCCSc2c(C)[nH]c3ccccc23)cc1[N+](=O)[O-]	.	49.4	44.2	.	.
Cc1nn(C)c(C)c1/C=N/NC(=O)CCn1nc(C)c([N+](=O)[O-])c1C	.	94.9	93.7	.	.
Cc1ccc(NC(=O)/C=C/c2ccc([N+](=O)[O-])s2)c(C)c1	.	1.1*	2.6*	.	.
Cc1ccc(-c2csc3ncnc(N4CCN(C(=O)c5ccccc5)CC4)c23)cc1	58.9	33.9	31.5	22.2*	73.7
Cn1c(NC(=O)c2ccccc2)cc(=O)n(C)c1=O	94.6	95.1	85.6	94.0	97.0
O=C(COc1ccc(-c2ccccc2)cc1)N1CCN(S(=O)(=O)Cc2ccccc2)CC1	48.8	30.4	25.6	26.3*	52.3
CCC(C)n1c(=S)[nH]c2c(sc3ccc([N+](=O)[O-])cc32)c1=O (stereo unspecified)	.	63.5	64.8	.	.
CN(C)c1ccc(NC(=O)CN2CCN(S(=O)(=O)c3cc(Cl)ccc3Cl)CC2)cc1	.	95.4	98.1	.	.
Cc1cc(C)c(C(=O)/C=C/c2cccc3ccccc23)c(=O)[nH]1	.	2.3*	1.5*	.	.
O=c1c2cccc3c(N4CCOCC4)ccc(c32)c2nc3ccccc3n12	49.6	.	.	28.0*	92.8
CCOc1ccccc1NC(=S)N(Cc1cc2ccc(C)cc2[nH]c1=O)CC1CCCN1CC (stereo unspecified)	.	1.2*	2.5*	.	.
Nc1cccc(C(=O)Nc2ccc3nc(-c4cccnc4)[nH]c3c2)c1	109.8	93.9	96.5	66.3	112.6
Cc1ccc(C(=O)/C=C/c2ccccc2)o1	.	9.8	5.9*	.	.
CCOC(=O)C(C)Oc1cccc2c(=O)n(CC(=O)Nc3ccc4c(c3)OCCO4)ccc12 (stereo unspecified)	82.8	88.5	93.5	82.0	93.8
COc1ccc(C(=O)c2oc3ccccc3c2NC(C)=O)cc1	105.9	100.4	92.0	89.6	95.2
CCS(=O)(=O)Nc1ccc(C(=O)CC2(O)C(=O)Nc3ccccc32)cc1 (stereo unspecified)	100.7	98.9	99.4	81.0	100.2
O=C(NNC(=O)c1ccc([N+](=O)[O-])o1)c1ccccc1	107.2	7.2	13.9	49.7	43.4*
Cc1cc(C(=O)CSc2nnc(-c3ccc(F)cc3)o2)c(C)n1CC1COc2ccccc2O1 (stereo unspecified)	51.6	71.3	70.3	33.5*	81.2
CCOc1ccc(-c2nn3c(-c4ccccc4)nnc3s2)cc1	19.4*	100.3	110.8	77.3	102.3
CCOC(=O)c1c(CSc2nc(C)cc(C)c2C#N)n(C)c2cc(Br)c(OC(C)=O)cc12	.	37.5	30.1	.	.
CN(C(=S)NC(=O)CCCOc1ccc(Cl)cc1Cl)c1ccccc1	.	85.6	84.5	.	.
SMILES	HUVEC inhibit	PTEN del growth	HCT116 bCat-KO	H69AR inhibit	Lung fibro prol
Cc1cccc(NC(NC(=O)c2ccccc2[N+](=O)[O-])C(Cl)(Cl)Cl)c1 (stereo unspecified)	.	79.3	79.4	.	.
CNC(=O)/C(C#N)=C/c1c(N(Cc2ccccc2)Cc2ccccc2)nc2ccccn2c1=O	.	62.0	66.1	.	.
COc1cccc(/C=C/C(=O)c2ccc(C)c([N+](=O)[O-])c2)c1	.	2.4*	2.7*	.	.
CC(=O)CC(=O)Nc1ccc(Nc2ccccc2)cc1	.	88.7	90.8	.	.
Cn1c(=O)[nH]c2ccc([N+](=O)[O-])nc21	.	93.4	96.4	.	.
Nc1nnc(-c2cc3ccccc3oc2=O)s1	87.4	80.7	75.4	95.0	99.6
CN1c2ccccc2C(C)(C)C12CC(c1ccc(Cl)c(S(=O)(=O)N3CCCC3)c1)=NO2 (stereo unspecified)	.	81.9	72.8	.	.
Cn1c(SCC(=O)N/N=C/c2ccc([N+](=O)[O-])s2)nnc1-c1ccccc1	.	1.6*	1.9*	.	.
O=C(Nc1ccccc1)c1cccc(S(=O)(=O)Oc2ccc([N+](=O)[O-])cc2)c1	.	85.8	86.6	.	.
CCOc1ccc2[nH]c3c(N4CCN(c5ccccn5)CC4)ncnc3c2c1	51.7	50.0	59.9	.	85.5
CCc1cccc(CC)c1NC(=O)COC(=O)CCc1cc(OC)c(OC)c(OC)c1	.	96.1	88.1	.	.
Cn1nnnc1Sc1nc(-c2cccnc2)nc2ccccc12	86.5	.	.	0.0*	11.7*
CC(=O)C1=C(C)NC(SCC(=O)c2ccccc2)=C(C#N)C1c1ccco1 (stereo unspecified)	72.2	50.8	64.0	62.9	.
O=C(Cn1c(=O)n(CCCC(=O)NC2CCCC2)c(=O)c2ccccc21)NCCC1=CCCCC1	85.1	2.8*	5.3*	29.1*	48.5*
CCNC(=S)Nc1nc2c(cc1C(=O)OCC)CCCC2	.	84.3	88.0	.	.
CC(CC(=O)Nc1nc2ccccc2[nH]1)c1ccccc1 (stereo unspecified)	88.4	70.4	71.0	12.1*	90.9
CC(C)OC(=O)c1ccc(NC(=O)Cn2c(-c3nonc3N)nc3ccccc32)cc1	60.9	71.2	73.4	54.7	91.7
CCOC(=O)N1CCN(C(=O)c2ccc(C)c(S(=O)(=O)Nc3cccc(C)c3C)c2)CC1	85.0	80.0	84.6	39.7*	82.0
CCOC(=O)Cn1nc(C)n(-c2ccc(C(C)(C)C)cc2)c1=O	.	103.6	105.8	.	.
CSc1ccc2c(c1)N(CCC1CCCCN1C)c1ccccc1S2 (stereo unspecified)	.	1.4*	1.2*	.	.
CCCN(CC1CC1)C(=O)CSc1nnc(-c2cc(-c3cccs3)nc3ccccc23)o1	99.7	79.5	80.7	74.9	109.4
CCN(CC)c1ccc(C(=O)n2cnc3ccccc32)cc1	75.2	61.9	65.6	21.4*	87.6
O=C(O)c1ccc2c3c(ncnc13)-c1ccccc1C2=O	40.9	14.6	33.1	64.9	22.6*
COc1ccc(NC(=O)CSc2nnc(NC(=O)c3ccc(S(=O)(=O)N4CCOCC4)cc3)s2)cc1	.	87.4	89.6	.	.
Cc1nnc(SCC(=O)Nc2sc3c(c2C(=O)c2ccccc2)CCCC3)s1	.	70.8	77.6	.	.
SMILES	HUVEC inhibit	PTEN del growth	HCT116 bCat-KO	H69AR inhibit	Lung fibro prol
COc1cccc(CNCCO)c1OCc1ccccc1Cl	.	101.4	83.8	.	.
CCN1CCN(c2ncc(C(=O)Nc3cc(Cl)ccc3OC)c3ccccc23)CC1	19.4*	35.6	32.1	12.3*	68.5
O=C(c1ccco1)N1CCN(C(=O)N2c3ccccc3Sc3ccccc32)CC1	38.3	13.8	14.4	31.9*	50.3
O=C(Nc1ccccc1)Nc1nccs1	79.0	80.6	78.6	88.5	96.9
COc1cccc(COc2ccccc2C2Nc3ccc(Br)cc3C(=O)N2NC(=O)c2ccncc2)c1 (stereo unspecified)	.	35.8	36.6	.	.
CC12CNCC(C)(CN(C(c3ccccc3)c3ccccc3)C1)C2	87.9	56.5	54.1	50.4	86.8
